One assay deals with PC-3. The assay is described as follows: Cytotoxicity against human PC3 cells by MTT assay. The assay is classed as functional, cell-based. The gist of the method: (§1)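 Cells in 96-well plates exposed to test compounds for 48 h. MTT (5 mg/mL in PBS) then added and plates held 2 h at 37 °C under 5% CO2. Absorbance read at 570 nm and IC50 values reported.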
Another assay concerns DU-145. The assay is described as follows: Cytotoxicity against human DU145 cells by MTT assay. The assay is classed as functional, cell-based. Put shortly:
as §1

For `CC(=O)O[C@H]1[C@@H](O)[C@H](O)C(C)(C)[C@@H]2CC[C@@H]3[C@]4(CC[C@]5(C)[C@@H]([C@H](C)CCC=C(C)C)CC[C@@]35C)C[C@]124`, the results for the half-inhibitory concentration (IC50) with PC-3 and in the assay with DU-145 were 13.4 µM and greater than 50 µM, respectively.
For `CC(C)=CCC[C@@H](C)[C@H]1CC[C@@]2(C)[C@@H]3CC[C@H]4C(C)(C)[C@@H](O)C[C@H](O)[C@@]45C[C@@]35CC[C@]12C`, the IC50 in the assay with PC-3 and in the assay on DU-145 was greater than 50 µM in each case.
With `C[C@H](C/C=C/C(C)(C)O)[C@H]1CC[C@@]2(C)[C@@H]3CC[C@H]4C(C)(C)[C@@H](O)[C@H](O)[C@H](O)[C@@]45C[C@@]35CC[C@]12C`, the IC50 in the assay on PC-3 came to 10.3 µM; in the assay with DU-145, 34.7 µM.
In the same order, the values of `CC(C)=CCC[C@@H](C)[C@H]1CC[C@@]2(C)[C@@H]3CC[C@H]4C(C)(C)[C@H](O)[C@H](O)[C@H](O)[C@@]45C[C@@]35CC[C@]12C` are greater than 50 µM and greater than 50 µM.
Take `CC(=O)O[C@H]1[C@H](O)[C@H](O)[C@]23C[C@]24CC[C@]2(C)[C@@H]([C@H](C)CCC=C(C)C)CC[C@@]2(C)[C@@H]4CC[C@H]3C1(C)C`: the half-inhibitory concentration (IC50) amounted to 15.4 µM in the assay on PC-3 and 20.7 µM in the assay on DU-145.
Consider `CC(C)=CCC[C@@H](C)[C@H]1CC[C@@]2(C)[C@@H]3CC[C@H]4C(C)(C)[C@@H](OC(=O)CC(C)C)[C@H](O)[C@H](O)[C@@]45C[C@@]35CC[C@]12C`, for which the IC50 with PC-3 is 28.4 µM; in the assay on DU-145, greater than 50 µM.
In the same order, the values of `CC(C)=CCC[C@@H](C)[C@H]1CC[C@@]2(C)[C@@H]3CC[C@H]4C(C)(C)[C@@H](O)[C@H](O)[C@H](O)[C@@]45C[C@@]35CC[C@]12C` are 10.1 µM and 37.2 µM.

Values taken from ChEMBL document CHEMBL1144709, “Cycloartane-type triterpenoids from the resinous exudates of Commiphora opobalsamum” (J Nat Prod, 2008).
